Measured values as given in ChEMBL document CHEMBL1121363, “DNA intercalating compounds as potential antitumor agents. 2. Preparation and properties of 7H-pyridocarbazole dimers” (1980).

Key:
Calf thymus DNA [1] = assay: Dimer binding constant for DNA of calf thymus at pH 7.4; type: nucleic-acid assay; conditions: Bos taurus
Procedure, shortened: (§1)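 Fluorimetric competition: calf thymus DNA (B = 1.6 × 10⁻⁶ M base pairs) with ethidium dimer (6.4 × 10⁻⁷ M) equilibrated 24 h with varied dimer concentrations, 20 °C. Buffers: 0.2 M sodium acetate pH 5, or 0.1 M NaCl/0.1 M Tris-HCl pH 7.4. Ex 540/em 610 nm. Displacement curve fitted to McGhee–von Hippel equations using n set by ethidium bromide competition, giving Kap.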

Calf thymus DNA [2] = assay: Dimer binding constant for DNA of calf thymus at pH 5.; type: nucleic-acid assay; conditions: Bos taurus; procedure, shortened: as §1
Calf thymus DNA [3] = assay: Displacement of ethidium from DNA of calf thymus at pH 7.4; type: nucleic-acid assay; conditions: Bos taurus
Procedure, shortened: (§2)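 Ethidium dimer (6.4 × 10⁻⁷ M) pre-bound to calf thymus DNA (1.6 × 10⁻⁶ M base pairs), 24 h equilibration with competing dimer, 20 °C, in 0.2 M sodium acetate pH 5 or 0.1 M NaCl/0.1 M Tris-HCl pH 7.4. Fluorescence ex 540, em 610 nm. rf50 = ratio of total dimer to DNA base pairs displacing 50% of bound ethidium dimer.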

Mus musculus [4] = assay: Evaluated for the antitumor activity against L1210 Murine leukemia at optimum intraperitoneal dose 0.25 of the MTD
Calf thymus DNA [5] = assay: Displacement of ethidium from DNA of calf thymus at pH 5; type: nucleic-acid assay; conditions: Bos taurus; procedure, shortened: as §2
Mus musculus [6] = assay: Evaluated for the antitumor activity against L1210 Murine leukemia at optimum intraperitoneal dose 0.2 of the MTD
Mus musculus [7] = assay: Evaluated for the antitumor activity against L1210 Murine leukemia at optimum intraperitoneal dose 0.5 of the MTD
Mus musculus [8] = assay: Evaluated for the antitumor activity against L1210 Murine leukemia at optimum intraperitoneal dose 0.8 of the MTD
Mus musculus [9] = assay: Evaluated for the antitumor activity against L1210 Murine leukemia at optimum intraperitoneal dose 0.4 of the MTD

K app (Calf thymus DNA [1]) | K app (Calf thymus DNA [2]) | rf50 (Calf thymus DNA [3]) | rf50 (Calf thymus DNA [5]) | Structure (SMILES) | T/C (Mus musculus [4]) [%] | T/C (Mus musculus [6]) [%] | T/C (Mus musculus [7]) [%] | T/C (Mus musculus [8]) [%] | T/C (Mus musculus [9]) [%]
1e+06 | 2e+08 |  |  | COc1ccc2[nH]c3c(C)c4cc[n+](CCN5CCC(C6CCN(CC[n+]7ccc8c(C)c9[nH]c%10ccc(OC)cc%10c9c(C)c8c7)CC6)CC5)cc4c(C)c3c2c1 |  |  |  |  | 
1e+07 | 5e+08 | 0.96 | 0.32 | COc1ccc2[nH]c3ccc4cc[n+](CCN5CCC(C6CCN(CC[n+]7ccc8ccc9[nH]c%10ccc(OC)cc%10c9c8c7)CC6)CC5)cc4c3c2c1.[Cl-].[Cl-] [DITERCALINIUM CHLORIDE] | 216 |  |  |  | 
4e+06 | 1e+09 | 2.24 | 0.25 | COc1ccc2[nH]c3ccc4cc[n+](CCN5CCC(CCCC6CCN(CC[n+]7ccc8ccc9[nH]c%10ccc(OC)cc%10c9c8c7)CC6)CC5)cc4c3c2c1 |  |  |  |  | 
300000 | 1.8e+06 | 20 | 9.5 | COc1ccc2c(c1)c1c3c[n+](CCN4CCCCC4)ccc3ccc1n2C |  |  |  |  | 
1e+06 | 1e+08 |  |  | Cc1c2cc[n+](CCN3CCC(C4CCN(CC[n+]5ccc6c(C)c7[nH]c8ccc(O)cc8c7c(C)c6c5)CC4)CC3)cc2c(C)c2c1[nH]c1ccc(O)cc12 |  |  |  |  | 
500000 | 2e+08 | 13 | 0.5 | Oc1ccc2[nH]c3ccc4c[n+](CCN5CCC(C6CCN(CC[n+]7ccc8c(ccc9[nH]c%10ccc(O)cc%10c98)c7)CC6)CC5)ccc4c3c2c1 |  |  |  |  | 
3e+06 | 5e+08 | 3.4 | 0.32 | COc1ccc2[nH]c3ccc4c[n+](CCN5CCC(C6CCN(CC[n+]7ccc8c(ccc9[nH]c%10ccc(OC)cc%10c98)c7)CC6)CC5)ccc4c3c2c1.[Cl-].[Cl-] |  | 130 |  |  | 
2e+07 | 1e+09 | 0.72 | 0.24 | COc1ccc2[nH]c3ccc4cc[n+](CC(O)CN5CCC(C6CCN(CC(O)C[n+]7ccc8ccc9[nH]c%10ccc(OC)cc%10c9c8c7)CC6)CC5)cc4c3c2c1 (stereo not drawn) |  |  |  |  | 
6e+06 | 5e+08 | 1.2 | 0.32 | COc1ccc2c(c1)c1c3cc[n+](CCN4CCC(C5CCN(CC[n+]6ccc7c(ccc8c7c7cc(OC)ccc7n8C)c6)CC5)CC4)cc3ccc1n2C |  |  |  |  | 
8e+06 | 1e+08 | 8.4 | 0.8 | COc1ccc2[nH]c3ccc4cc[n+](CCN(C)CCCCCN(C)CC[n+]5ccc6ccc7[nH]c8ccc(OC)cc8c7c6c5)cc4c3c2c1 |  |  |  |  | 
5e+06 | 3e+08 | 1.4 | 0.4 | [Cl-].[Cl-].c1ccc2c(c1)[nH]c1ccc3cc[n+](CCN4CCC(C5CCN(CC[n+]6ccc7ccc8[nH]c9ccccc9c8c7c6)CC5)CC4)cc3c12 |  |  | 121 |  | 
2e+07 | 3e+08 | 0.72 | 0.4 | COc1ccc2c(c1)c1c3c[n+](CCN4CCC(C5CCN(CC[n+]6ccc7ccc8c(c7c6)c6cc(OC)ccc6n8C)CC5)CC4)ccc3ccc1n2C.[Cl-].[Cl-] |  |  |  | 155 | 
3e+06 | 3e+06 | 3 | 2.4 | COc1ccc2[nH]c3ccc4cc[n+](CCCCCCCCCC[n+]5ccc6ccc7[nH]c8ccc(OC)cc8c7c6c5)cc4c3c2c1.[Br-].[Br-] |  |  | 124 |  | 
1e+07 | 5e+08 | 1.2 | 0.32 | Oc1ccc2[nH]c3ccc4cc[n+](CCN5CCC(C6CCN(CC[n+]7ccc8ccc9[nH]c%10ccc(O)cc%10c9c8c7)CC6)CC5)cc4c3c2c1.[Cl-].[Cl-] |  |  |  |  | 157
